Experimental data gathered from unrelated publications.
Protocols differ between the studies behind these lines.
Target: Mitogen-activated protein kinase 11 (MAPK11, Homo sapiens, UniProt Q15759)

| Compound | observed | method | concentration | remaining binding [%] |
| --- | --- | --- | --- | --- |
| c1cnn2ncc(-c3ccnc(N4CCC45COC5)n3)c2c1 | binding | competition with immobilised ligand | 1 µM | 100 |
| O=C(NCCCN1CCOCC1)c1ccc(Nc2nccc(-c3cc4ccccc4s3)n2)cc1 | binding | competition with immobilised ligand | 1 µM | 98 |
| COc1cc(-c2cn(C3CCc4ccccc4N(CC(F)(F)F)C3=O)nn2)ccc1-n1ccc(C)n1 (stereo not shown) | cell-free assay | competition with immobilised ligand | 1 µM | 82 |
| COc1ccnn2ncc(-c3ccnc(N(C)C)n3)c12 | binding | competition with immobilised ligand | 1 µM | 92 |
| COc1cnc(Nc2cccc(S(N)(=O)=O)c2)nc1N1CCN(c2ccccc2)CC1 | binding | competition with immobilised ligand | 1 µM | 100 |
| c1cncc(-c2cccc(Nc3nccc(NC4CCCCC4)n3)c2)c1 | binding | competition with immobilised ligand | 10 µM | 89 |
| O=C(NCC1CCOCC1)c1n[nH]cc1NC(=O)c1c(F)cccc1F | binding | competition with immobilised ligand | 1 µM | 96 |
| O=C(c1ccc(Nc2nccc(-c3cc4ccccc4s3)n2)cc1)N1CCC(N2CCCC2)CC1 | binding | competition with immobilised ligand | 1 µM | 95 |
| COc1ncc2cc3ccccc3nc2c1C#N | cell-free assay | competition with immobilised ligand | 5 µM | 92 |
| CCS(=O)(=O)c1cc2cc(C[C@](O)(CC(C)(C)c3ccc(F)cc3C(N)=O)C(F)(F)F)[nH]c2cn1 | cell-free assay | competition with immobilised ligand | 1 µM | 100 |
| CN(c1nccc(-c2cnn3ncccc23)n1)C1CC1 | binding | – | 1 µM | 89 |
| CC(C)(C)c1ccc(-c2nc(CBr)nn2-c2cccc(O)c2)cc1 | cell-free assay | competition with immobilised ligand | 10 µM | 99 |
| O=S(=O)(NC1CCC(c2cc(F)ccc2F)(S(=O)(=O)c2ccc(Cl)cc2)CC1)C(F)(F)F (stereo not shown) | cell-free assay | competition with immobilised ligand | 1 µM | 94 |
| N[C@@H]1CCN(c2nccc(-c3cnn4ncccc34)n2)C1 | binding | competition with immobilised ligand | 1 µM | 100 |
| C[C@@H]1CN(c2ccc3ncc(-c4ccc5[nH]nc(C6CC6)c5c4)n3n2)C[C@H](C)O1 | binding | competition with immobilised ligand | 0.5 µM | 100 |
| C=CC(=O)N1CCC(C(=O)NCC(=O)N2CCN(c3nc(-c4cnc(N)nc4C(F)F)nc(N4CCOCC4)n3)CC2)CC1 | binding | competition with immobilised ligand | 1 µM | 89 |
| CN(C)c1ncnc(-c2ccc3nc(Nc4cc(CN5CCN(C(=O)CC(F)(F)F)CC5)ccn4)[nH]c3c2)c1Cl | cell-free assay | competition with immobilised ligand | 1 µM | 97 |
| O=C(NCCCN1CCOCC1)c1ccc(Nc2ncc(Cl)c(-c3ccc(Cl)s3)n2)cc1 | binding | competition with immobilised ligand | 1 µM | 98 |
| O=C(N[C@H]1CCCCC/C=C\C2C[C@@]2(C(=O)O)NC(=O)[C@@H]2C[C@@H](Oc3ccncc3)CN2C1=O)OC1CCCC1 (stereo partly shown) | binding | competition with immobilised ligand | 1 µM | 100 |
| C[C@@H](c1ccc(-n2cnc3c(N)ncnc32)cc1)N1CCc2nn(C)c(Cc3ccccc3)c2C1=O | binding | competition with immobilised ligand | 0.1 µM | 92 |
| Cc1cc(C)c(-n2ccn3nc(-c4cccnc4)cc23)cc1NC(=O)c1cc(C#N)cc(S(F)(F)(F)(F)F)c1 | cell-free assay | competition with immobilised ligand | 0.1 µM | 93.4 |
| C[C@H]1CCN(c2nccc(-c3cnn4ncccc34)n2)C1 | binding | competition with immobilised ligand | 1 µM | 55 |
